# Published values collected from several papers.
# Compare with care: the assays were run in different laboratories.
# Cell line: HeLa
# Effect on: cell growth or viability
SMILES,method,time,IC50
NCCCOc1cc(NC(=O)c2cc(OCc3c[nH]nn3)cc(C(=O)Nc3cc(OCCCN)c4ccccc4n3)n2)nc2ccccc12,ATP luminescence,72 h,> 40 µM
CC(C)CC1NC(=O)C(C(=O)NC(C(=O)NC2C(=O)N3C2SC(C)(C)C3C(=O)O)c2ccccc2)=C1O (stereo not drawn),ATP luminescence,48 h,69.1 µg/mL
CCOc1cc(OCC)cc(C(=O)O[C@@H]2CN3Cc4c(cc5c(c4OC)OCO5)[C@@]24C=C[C@H](OC)C[C@@H]34)c1,WST-1,48 h,5 µM
COC(=O)CN=c1scc(-c2ccccc2)n1-c1ccc(Cl)cc1,MTT,72 h,17 µM
NCCCOc1cc(NC(=O)c2cc(Cl)cc(C(=O)Nc3cc(OCCCN)c4ccccc4n3)n2)nc2ccccc12,ATP luminescence,72 h,0.7 µM
COc1ccccc1C(=O)c1cc2c(-c3ccccc3)c(O)ccc2o1,,,24 µM
O=C(Nc1cc(OCCN2CCCC2)c2ccccc2n1)c1cc(OCc2ccc(F)cc2)cc(C(=O)Nc2cc(OCCN3CCCC3)c3ccccc3n2)n1,ATP luminescence,72 h,13 µM
COc1cc(C)c(-c2c(C)cc(OC)c3c(=O)cc(-c4ccc(C(F)(F)F)cc4)oc23)c2oc(-c3ccc(C(F)(F)F)cc3)cc(=O)c12,MTT,48 h,> 100 µM
C=CCC[C@@H]1NC(=O)[C@H]2CCCN2C(=O)[C@H](Cc2ccccc2)NC(=O)C(C)(C)NC1=O,XTT,,> 100 µM
COc1cc(C(=O)Nc2cc(OC)c3ccccc3n2)nc(C(=O)Nc2cc(OC)c3ccccc3n2)c1,ATP luminescence,72 h,> 40 µM
COc1ccc(-c2cc(=O)c3c(OC)cc(OC)cc3o2)cc1,MTT,48 h,33 µM
Oc1c(I)cc(I)c2cccnc12,MTT,48 h,> 100 µM
C[C@@H](O)C(=O)CCCCCCC(=O)Nc1ccccc1,XTT,,> 50 µM
COC(=O)CN=c1scc(-c2ccccc2)n1-c1ccccc1[N+](=O)[O-],MTT,,6.02 µM
COc1cc(C)cc2oc(-c3ccccc3Br)cc(=O)c12,MTT,48 h,76.3 µM
CC1(C)[C@@H](O)CC[C@]2(C)[C@H]3C(=O)C=C4[C@@H]5C[C@@](C)(C(=O)O)CC[C@]5(C)CC[C@@]4(C)[C@]3(C)CC[C@@H]12,MTT,48 h,17.3 µM
Clc1ccnc2c1ccc1c(Cl)ccnc12,MTT,48 h,> 50 µM
Brc1ccc(C#CC#Cc2ccc(Br)cc2)cc1,MTT,24 h,16.3 µg/mL
Cc1c(O)c(=O)ccn1-c1ccc(C(=O)O)cc1,MTT,72 h,600 µM
COc1cccc2c1C(=O)c1c(O)c3c(c(O)c1C2=O)C[C@@](O)(C(=O)CO)C[C@@H]3O[C@H]1C[C@H](N)[C@H](O)[C@H](C)O1,MTT,24 h,1.71 µg/mL
COc1cc(C)cc2oc(-c3cccc(Br)c3)cc(=O)c12,MTT,48 h,32.9 µM
CC(C)(C)Oc1ccc(CC2NC(=O)C(C(=O)NC(C(=O)NC3C(=O)N4C3SC(C)(C)C4C(=O)O)c3ccccc3)=C2O)cc1 (stereo not drawn),ATP luminescence,48 h,59.3 µg/mL
C#CCOc1cc(C(=O)Nc2cc(OCCCN)c3ccccc3n2)nc(C(=O)Nc2cc(OCCCN)c3ccccc3n2)c1,ATP luminescence,72 h,3.6 µM
CC1(C)SC2C(NC(=O)C(NC(=O)C3=C(O)C(Cc4ccsc4)NC3=O)c3ccccc3)C(=O)N2C1C(=O)O (stereo not drawn),ATP luminescence,48 h,58.9 µg/mL
COc1cc(OC)cc(C(=O)c2cc3c(-c4ccccc4)c(OC)ccc3o2)c1,,,> 50 µM
CC(C)C1NC(=O)C(C(=O)NC(C(=O)NC2C(=O)N3C2SC(C)(C)C3C(=O)O)c2ccccc2)=C1O (stereo not drawn),ATP luminescence,48 h,59 µg/mL
COc1cc(C)cc2oc(-c3ccc(Br)cc3)cc(=O)c12,MTT,48 h,> 100 µM
CC(=O)c1ccc(-c2cccc(NC(=O)CCc3cccc4c3B(O)OC4)c2)cc1,ATP luminescence,,1.27 µM
COc1cc(OC)c2c(=O)cc(-c3cccc(Br)c3)oc2c1,MTT,48 h,72 µM
CC1(C)SC2C(NC(=O)C(NC(=O)C3=C(O)C(Cc4ccc([N+](=O)[O-])cc4)NC3=O)c3ccccc3)C(=O)N2C1C(=O)O (stereo not drawn),ATP luminescence,48 h,133 µg/mL
C=CCNC1=C2C[C@@H](C)C[C@H](OC)[C@H](O)[C@@H](C)/C=C(\C)[C@H](OC(N)=O)[C@@H](OC)/C=C\C=C(/C)C(=O)NC(=CC1=O)C2=O,MTT,,0.159 µM
COc1cc(C#CC#Cc2cc(OC)cc(OC)c2)cc(OC)c1,MTT,24 h,4.51 µg/mL
O=C(c1ccccc1)c1cc2c(-c3ccccc3)c(O)ccc2o1,,,35 µM
COc1cc(OC)c2c(=O)cc(-c3ccccc3)oc2c1-c1c(OC)cc(OC)c2c(=O)cc(-c3ccccc3)oc12,MTT,48 h,22.1 µM
Oc1c(I)cc(Cl)c2cccnc12,MTT,48 h,70.2 µM
NCCOc1cc(NC(=O)c2cc(OCc3ccc(F)cc3)cc(C(=O)Nc3cc(OCCN)c4ccccc4n3)n2)nc2ccccc12,ATP luminescence,72 h,9.6 µM
COc1cc(OC)c2c(=O)cc(-c3ccc(N(C)C)cc3)oc2c1,MTT,48 h,55.7 µM
CCCCCCC#CC#CCCCCCC,MTT,24 h,36 µg/mL
CCN1CCN(C(=O)N[C@@H](C(=O)N[C@@H]2C(=O)N3[C@@H]2SC(C)(C)[C@@H]3C(=O)O)c2ccccc2)C(=O)C1=O,ATP luminescence,48 h,68.2 µg/mL
COc1cccc2c1C(=O)c1c(O)c3c(c(O)c1C2=O)C[C@@](O)(C(=O)CO)C[C@@H]3O[C@H]1C[C@H](N)[C@H](O)[C@H](C)O1,MTT,72 h,3.62 µM
COc1cccc(C(=O)c2cc3c(-c4ccccc4)c(OC)ccc3o2)c1,,,5.4 µM
O=C(CCc1cccc2c1B(O)OC2)Nc1ccc(-c2ccccc2)cc1,ATP luminescence,72 h,> 31.6 µM
CC1CS(=O)(=O)CCN1/N=C/c1ccc([N+](=O)[O-])o1 (stereo not drawn),,,43 µM
CCCC(O)C#CC#CC(O)CCC (stereo not drawn),MTT,24 h,19.3 µg/mL
O=C(O)CN1c2ccccc2Sc2ccccc21,MTS,,13.2 µM
